# Measured values from different studies.
# Protocols differ between the studies behind these lines. pEC50, pIC50: −log10 of the molar value.
# Organism: Plasmodium falciparum
# Observed: parasite growth
# Notes: blood stage
Structure (SMILES),technique,strain,time,quantity,value
COc1cc(/C=C/C(=O)C(=Cc2ccc([N+](=O)[O-])cc2)C(=O)/C=C/c2ccc(O)c(OC)c2)ccc1O,,3D7,,pEC50,5.56
CCOC1=CC(c2ccc[nH]2)=N/C1=C\c1cc(Cc2ccc(OC(F)(F)F)cc2)c(C)[nH]1,SYBR Green,D6,72 h,pIC50,8.16
CO[C@H]1C[C@H](O[C@@H]2/C(C)=C/C[C@@H]3C[C@@H](C[C@]4(CC[C@H](C)[C@@H](C5CCCCC5)O4)O3)OC(=O)[C@@H]3C=C(C)/C(=N/O)[C@H]4OC/C(=C\C=C\[C@@H]2C)[C@]43O)O[C@@H](C)[C@@H]1O,,NF54,,pIC50,6.16
COc1cc(/C=C/c2cc(/C=C/c3ccc(O)c(OC)c3)n(-c3cccc([N+](=O)[O-])c3)n2)ccc1O,,3D7,,pEC50,6.09
Cc1nnc(-c2ccc3ccn(CC(=O)Nc4ccccn4)c3c2)o1,,3D7,72 h,pEC50,5.32 to 5.37
CC1=C(C)/C(=C/c2[nH]c(Cc3ccc(Cl)cc3)cc2Cc2ccc(Cl)cc2)N=C1c1ccc[nH]1,SYBR Green,D6,72 h,pIC50,< 5.60
CC(=O)[C@@]1(O)[C@H](O)C[C@H]2[C@@H]3CCC4=CC(=O)CC[C@]4(C)[C@H]3CC[C@@]21C,SYBR Green,3D7,,pIC50,6.85
C[C@H]1Cc2c([nH]c3cc(Cl)c(F)cc23)[C@@]2(N1)C(=O)Nc1ccc(Cl)cc12,,DD2,72 h,pEC50,9.15
COc1cc(/C=C/C(=O)C(=Cc2ccc(O)cc2)C(=O)/C=C/c2ccc(O)c(OC)c2)ccc1O,,3D7,,pEC50,5.36
Cc1ccc(Oc2ccc(NC(=O)COc3ccccc3N3CCCC3=O)cc2)cc1,,3D7,72 h,pEC50,5.80
CCC1=C(CC)/C(=C/c2cc(-c3ccc(OC(F)(F)F)cc3)c(C)[nH]2)N=C1c1ccc[nH]1,SYBR Green,D6,72 h,pIC50,< 5.60
Cc1ccc(N(c2ccc(NC(=O)CN(C)c3ccccc3N3CCCC3=O)cc2)C(C)C)cc1,,3D7,72 h,pEC50,8.30
CC(C(=O)Nc1ccccc1Cl)n1ccc2ccc(-c3cnn(C)c3)cc21 (stereo not drawn),,3D7,72 h,pEC50,5.95
O=C(CNc1ccccc1N1CCCC1=O)Nc1ccc(Oc2ccccc2)cc1,,3D7,72 h,pEC50,< 5.00
CCN(CC)CCOc1ccc2c(c1)C(=O)c1cc(OCCN(CC)CC)ccc1-2,SYBR Green,3D7,,pIC50,5.81
COC1=C(OC)/C(=C/c2cc(-c3ccc(OC(F)(F)F)cc3)c(C)[nH]2)N=C1c1ccc[nH]1,SYBR Green,D6,72 h,pIC50,6.28
CC(C)N(c1ccc(NC(=O)CN(C)c2ccccc2N2CCCC2=O)cc1)c1ccc(Cl)c(F)c1,,3D7,72 h,pEC50,7.41
CO[C@H]1/C=C/O[C@@]2(C)Oc3c(C)c(O)c4c(O)c(c(/C=N/N5CCN(C6CCCC6)CC5)c(O)c4c3C2=O)NC(=O)/C(C)=C\C=C\[C@H](C)[C@H](O)[C@@H](C)[C@@H](O)[C@@H](C)[C@H](OC(C)=O)[C@@H]1C,,NF54,,pIC50,6.62
Cn1cc(-c2ccc3ccn(CC(=O)Nc4ccccc4Cl)c3c2)c(C(F)(F)F)n1,,3D7,72 h,pEC50,7.34
Cc1[nH]c(/C=C2\N=C(c3ccc[nH]3)C=C2OCc2ccccc2)cc1Cc1ccc(Cl)cc1,SYBR Green,D6,72 h,pIC50,8.00
COc1cc(/C=C2\CCC/C(=C\c3ccc(O)c(OC)c3)C2=O)ccc1O,,3D7,,pEC50,6.70
CCC1=C(CC)/C(=C/c2cc(Cc3ccc(Cl)cc3)c(C)[nH]2)N=C1c1ccc[nH]1,SYBR Green,D6,72 h,pIC50,6.46
Cc1ccc(N(C)c2ccc(NC(=O)CN(C)c3ccccc3N3CCCC3=O)c(F)c2)cc1,,3D7,72 h,pEC50,8.52
COc1cc(/C=C2\CC/C(=C\c3ccc(O)c(OC)c3)C2=O)ccc1O,,3D7,,pEC50,6.60
CC(C)N(c1ccc(C#N)cc1)c1ccc(NC(=O)CN(C)c2ccccc2N2CCCC2=O)c(F)c1,,3D7,72 h,pEC50,7.36
COC1=C(OC)/C(=C/c2[nH]c(Cc3ccc(OC(F)(F)F)cc3)cc2Cc2ccc(OC(F)(F)F)cc2)N=C1c1ccc[nH]1,SYBR Green,D6,72 h,pIC50,7.07
Cc1ccc(Oc2ccc(NC(=O)C(C)(C)Nc3ccccc3N3CCCC3=O)cc2)cc1,,3D7,72 h,pEC50,< 5.00
COc1cc(/C=C/C(=O)/C=C/c2ccc(O)c(OC)c2)ccc1O,,3D7,,pEC50,6.82
COC1=CC(c2ccc[nH]2)=N/C1=C\c1[nH]c(-c2ccc(OC)cc2)cc1-c1ccc(OC)cc1,SYBR Green,D6,72 h,pIC50,7.51
COc1ccnn1-c1ccccc1NCC(=O)Nc1ccc(Oc2ccc(C)cc2)cc1,,3D7,72 h,pEC50,< 5.00
